One experiment relates to Rattus norvegicus. The experiment can be described thus: Summation of percentage reductions, compared to pretreatment controls, in MABP of DOCA hypertensive rats at 1,2,3,5,8 hr after the 50 mg/kg oral dose. The experiment is classed as functional. In a few lines: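 DOCA hypertensive rats (n = 5) were dosed orally. MABP (diastolic + one-third pulse pressure) was read before dosing and at 1, 2, 3, 5 and 8 h. The value is the sum of the % reductions from pretreatment control over these five time points.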
As for `Cc1ccccc1-c1nnc(NN)s1`, the “Summation MABP” value was 206.

A further experiment deals with Rattus norvegicus. The experiment can be described thus: Maximum percentage reduction in mean blood pressure in metacorticoid (DOCA) hypertensive rats at a standard oral dose of 50 mg/kg. It is filed as functional. In short, it runs like this: (§1)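 Rats were DOCA hypertensive. For oral dosing, food was withdrawn 18 h before; rats dosed ip were not starved. The vehicle was isotonic saline. Pressure was recorded by transducer under minimal restraint: twice before dosing, then at 1, 2, 3, 5 and 22 h. MABP was taken as diastolic + one-third pulse pressure. The value is the maximum % fall from the mean of the two pretreatment readings, n = 3-5.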
Consider `Cl.N=C(N)Nc1nnc(-c2ccccc2I)s1`, for which the Reduction amounted to 28%.

For `Cc1ccccc1-c1nnc(NN)s1`, the Reduction is reported as 48%.

Another experiment has as its system Rattus norvegicus. In words: Maximum percentage reduction in mean blood pressure in metacorticoid (DOCA) hypertensive rats at a standard oral dose of 100 mg/kg; IA = Inactive;Maximum percentage fall in MABP <10%. More on the design: dose 100 mg/kg. The experiment is classed as functional, organism-based. In short, it runs like this:
as §1
Regarding `Cc1ccc(-c2nnc(N=C(N)N)s2)cc1`, the Reduction result was “Not significant”.

`N=C(N)Nc1nnc(-c2ccccc2-c2ccccc2)s1`: the Reduction result is “Not significant”. On the same count and under the same terms, in the case of `Cc1ccccc1-c1nnc(N(C)C2=NCCN2)s1` it was “Not significant”.

On to `N=C(N)Nc1nnc(C2CCCCC2)s1`, for which the Reduction entry was “Not significant”. Still for that read-out and setting: in the case of `N=C(N)Nc1nnc(-c2ccc([N+](=O)[O-])cc2)s1` it was “Not significant”. The same measure, in the same setting: in the case of `Cc1ccccc1-c1nnc(NC2=NCCN2C)s1` it was “Not significant”; in that of `Cc1ccccc1-c1nnc(NC(=N)Nc2ccccc2)s1`, “Not significant”.

Consider `COc1cccc(-c2nnc(N=C(N)N)s2)c1`, for which the Reduction entry was “Not significant”. Still for that read-out and setting: in the case of `Cc1cccc(C)c1-c1nnc(N=C(N)N)s1` it was “Not significant”. Still for that read-out and setting: in the case of `Cc1ccccc1-c1nnc(NC(=N)NC2CCC2)s1` it was “Not significant”. The same measure, in the same setting: then `Cc1ccccc1-c1nnc(NC(=N)N2CCCC2)s1`, with “Not significant”; and `Cc1ccc(-c2nnc(N=C(N)N)s2)c(C)c1`, with “Not significant”. Turning to `Cc1ccc(C)c(-c2nnc(N=C(N)N)s2)c1`, the Reduction result is “Not significant”. Same read-out and setting: in the case of `CCCC/N=C(\NCCCN(C)C)Nc1nnc(-c2ccccc2C)s1` it was “Not significant”. In the case of `N=C(N)Nc1nnc(-c2ccccc2O)s1`, the Reduction entry is “Not significant”. The same measure, in the same setting: in the case of `Cc1ccccc1-c1nnc(N=C2N(C)CCN2C)s1` it was “Not significant”.

The subject of a further experiment is Rattus norvegicus. The experiment can be described thus: Maximum percentage reduction in mean arterial blood pressure in metacorticoid (DOCA) hypertensive rats at a standard oral dose of 100 mg/kg. The experiment is classed as functional. In short, it runs like this:
as §1
For the molecule `Cl.N=C(N)Nc1nnc(-c2cccc(C(F)(F)F)c2)s1`, the Reduction was found to be 14%.

The molecule `CSCC/N=C(/N)Nc1nnc(-c2ccccc2C)s1.Cl` registered a Reduction of 18%. `Cc1ccccc1-c1nnc(N/C(N)=N\C(C)C)s1.Cl` gave a Reduction of 23%. `CO/N=C(/N)Nc1nnc(-c2ccccc2C)s1.Cl`: the Reduction was 29%. On the same count and under the same terms, in the case of `C=CCNC(=N)Nc1nnc(-c2ccccc2C)s1.Cl` it was 28%; in that of `Cl.Ic1ccccc1-c1nnc(NC2=NCCN2)s1`, 33%; in that of `Cc1ccccc1-c1nnc(NC(=N)NCCc2ccccc2)s1.Cl`, 29%.

`Cl.N=C(N)Nc1nnc(-c2ccccc2Cl)s1` came in with a Reduction of 30%.

On to `CC(=O)NCC/N=C(/N)Nc1nnc(-c2ccccc2C)s1`, for which the Reduction turned out to be 21%. In turn, `Cl.N=C(N)Nc1nnc(-c2cccc(F)c2)s1` had a Reduction of 20%. Molecule `Cc1ccc(-c2nnc(NC3=NCCN3)s2)c(C)c1.Cl` displayed a Reduction of 24%. Still for that read-out and setting: then `Cc1ccccc1-c1nnc(NC(=N)NC(C)(C)C)s1.Cl`, with 18%; and `Cl.N=C(N)Nc1nnc(-c2cccc(Cl)c2)s1`, with 12%. The molecule `Cc1ccccc1-c1nnc(Nc2ncc[nH]2)s1.Cl` displayed a Reduction of 40%.

Take `Cl.N=C(N)Nc1nnc(-c2ccccc2F)s1`: the Reduction is on record as 31%. Still for that read-out and setting: then `Cl.N=C(N)Nc1nnc(-c2ccc(F)cc2)s1`, with 20%. On the same count and under the same terms, in the case of `Cl.N=C(N)Nc1nnc(-c2ccc(C(F)(F)F)cc2)s1` it was 18%; in that of `Cl.N=C(N)Nc1nnc(-c2ccccc2)s1`, 30%; in that of `Cc1ccccc1-c1nnc(NC2=NC(C)(C)CN2)s1.Cl`, 15%. Still for that read-out and setting: in the case of `Cl.N=C(N)Nc1nnc(-c2ccccc2C(F)(F)F)s1` it was 26%; in that of `Cc1ccccc1-c1nnc(NC2=NCCCN2)s1.Cl`, 13%. The molecule `Cc1ccccc1-c1nnc(NC(=N)NCCN)s1.Cl` registered a Reduction of 32%. On the same count and under the same terms, then `Cc1ccccc1-c1nnc(N/C(N)=N\CCCN(C)C)s1.Cl`, with 20%.

The subject of a further experiment is Rattus norvegicus. In words: Maximum percentage reduction in mean blood pressure in metacorticoid (DOCA) hypertensive rats at a standard oral dose of 100 mg/kg. It is filed as functional. In a few lines:
as §1
The molecule `COc1ccc(-c2nnc(N=C(N)N)s2)cc1OC.Cl` came in with a Reduction of 21%. `CCOCC/N=C(/N)Nc1nnc(-c2ccccc2C)s1.Cl` yielded a Reduction of 34%. Same read-out and setting: then `Cl.N=C(N)Nc1nnc(-c2cccc3ccccc23)s1`, with 20%; and `CSc1ccccc1-c1nnc(N=C(N)N)s1.Cl`, with 13%. Still for that read-out and setting: then `Cl.N=C(N)Nc1nnc(-c2ccccc2[N+](=O)[O-])s1`, with 17%; and `Cc1ccccc1-c1nnc(NC(=N)NCc2ccccc2)s1.Cl`, with 12%. Same read-out and setting: in the case of `COc1cccc(OC)c1-c1nnc(N=C(N)N)s1` it was 16%. `Cc1ccccc1-c1nnc(NC(=N)NCCO)s1.Cl` came in with a Reduction of 35%. Same read-out and setting: then `Cc1ccc(F)cc1-c1nnc(N=C(N)N)s1.Cl`, with 21%; and `COCC/N=C(/N)Nc1nnc(-c2ccc(OC)c(OC)c2)s1.Cl`, with 20%; and `Cc1ccccc1-c1nnc(NC(=N)N(C)CC(C)O)s1.Cl` (configuration not stated), with 21%. The same measure, in the same setting: in the case of `Cl.N=C(N)Nc1nnc(-c2ccc(Cl)c(Cl)c2)s1` it was 15%. Still for that read-out and setting: then `Cc1ccsc1-c1nnc(N=C(N)N)s1.Cl`, with 14%; and `C[S+]([O-])c1ccccc1-c1nnc(N=C(N)N)s1.Cl` (configuration not stated), with 15%; and `CCC[S+]([O-])c1ccccc1-c1nnc(N=C(N)N)s1.Cl` (configuration not stated), with 13%. Consider `COc1ccccc1-c1nnc(N=C(N)N)s1.Cl`, for which the Reduction worked out at 26%.

In turn, `CCCOc1ccccc1-c1nnc(N=C(N)N)s1.Cl` gave a Reduction of 12%.

For the molecule `C/N=C(/NC)Nc1nnc(-c2ccccc2C)s1.Cl`, the Reduction is 27%. On the same count and under the same terms, in the case of `Cc1ccccc1-c1nnc(NC(=N)NCC2CCCO2)s1.Cl` (configuration not stated) it was 17%; in that of `CCCCC/N=C(/N)Nc1nnc(-c2ccccc2C)s1.Cl`, 23%. Still for that read-out and setting: in the case of `Cl.N=C(N)Nc1nnc(-c2ccccc2I)s1` it was 41%; in that of `COCC/N=C(/N)Nc1nnc(-c2ccc(F)cc2C)s1.Cl`, 33%; in that of `Cc1ccccc1-c1nnc(NC(=N)NC2CCCC2)s1.Cl`, 20%.

For `Cl.N=C(N)Nc1nnc(-c2ccccc2N)s1`, the Reduction is recorded as 14%. Same read-out and setting: then `COCC/N=C(/N)Nc1nnc(-c2ccccc2I)s1.Cl`, with 33%; and `Cl.N=C(N)Nc1nnc(-c2cccs2)s1`, with 32%. On the same count and under the same terms, then `Cc1ccc(-c2nnc(N=C(N)N)s2)cc1C.Cl`, with 33%; and `Cc1cc(F)ccc1-c1nnc(N=C(N)N)s1.Cl`, with 34%; and `COc1cc(C)c(-c2nnc(N=C(N)N)s2)cc1OC.Cl`, with 24%. On the same count and under the same terms, then `COCCC/N=C(/N)Nc1nnc(-c2ccccc2C)s1.Cl`, with 33%. With `Cc1cccc(-c2nnc(N=C(N)N)s2)c1C.Cl`, the Reduction is given as 14%. As for `C/N=C(/N)Nc1nnc(-c2ccccc2C)s1`, the Reduction is 31%. Same read-out and setting: in the case of `Cc1ccccc1-c1nnc(NC(=N)NCCCO)s1.Cl` it was 24%. The same measure, in the same setting: in the case of `Cl.N=C(N)Nc1nnc(-c2ccco2)s1` it was 24%. The same measure, in the same setting: then `Cc1cc(C)cc(-c2nnc(N=C(N)N)s2)c1.Cl`, with 18%; and `CCC/N=C(/N)Nc1nnc(-c2ccccc2C)s1.Cl`, with 32%; and `Cc1ccccc1-c1nnc(NC(=N)N(C)C)s1.Cl`, with 18%. In the case of `CC(C)(C)c1ccccc1-c1nnc(N=C(N)N)s1`, the Reduction was determined as 22%. Molecule `CCc1ccccc1-c1nnc(N=C(N)N)s1` displayed a Reduction of 12%. On the same count and under the same terms, then `Cc1ccccc1-c1nnc(NC(=N)N2CCN(C)CC2)s1.Cl`, with 18%. Consider `Cl.N=C(N)Nc1nnc(-c2ccccn2)s1`, for which the Reduction is on record as 19%. Same read-out and setting: in the case of `Cc1cccc(-c2nnc(N=C(N)N)s2)c1.Cl` it was 19%; in that of `COCC/N=C(/N)Nc1nnc(-c2ccc(C)cc2C)s1.Cl`, 31%. Molecule `CCCC/N=C(/NC)Nc1nnc(-c2ccccc2C)s1.Cl` came in with a Reduction of 28%. The same measure, in the same setting: then `Cc1ccccc1-c1nnc(NC(=N)N2CCOCC2)s1.Cl`, with 16%.

These data come from ChEMBL document CHEMBL1124108, “Antihypertensive thiadiazoles. 2. Vasodilator activity of some 2-aryl-5-guanidino-1,3,4-thiadiazoles” (1988).
